This note sets out measurements from ChEMBL document CHEMBL3091338, “Secoemestrin D, a cytotoxic epitetrathiodioxopiperizine, and emericellenes A-E, five sesterterpenoids from Emericella sp. AST0036, a fungal endophyte of Astragalus lentiginosus1” (J Nat Prod, 2013).

pIC50: −log10 of the molar value. Active and inactive are the calls of the source. No cut-off for these calls is given here.

Data set [1] has as its system SF-268. Nature of the data set: Cytotoxicity against human SF268 cells up to 5 uM after 72 hrs by Alamar Blue assay. Type of data set: functional, cell-based. The procedure, abridged: (§1)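 In vitro cytotoxicity was read by the colorimetric resazurin (AlamarBlue) assay of cell viability. The panel covered human non-small cell lung NCI-H460, CNS glioma SF-268, breast MCF-7, metastatic breast adenocarcinoma MDA-MB-231, metastatic prostate adenocarcinoma PC-3M and neuroblastoma CHP-100 cancer lines, plus normal human lung fibroblast WI-38 cells.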
On the technique in general: Resazurin is reduced to fluorescent resorufin, in cell work by metabolically active cells.

Data set [2] relates to MDA-MB-231. Nature of the data set: Cytotoxicity against human MDA-MB-231 cells up to 5 uM after 72 hrs by Alamar Blue assay. Type of data set: functional, cell-based. The procedure, abridged:
as §1

Data set [3] concerns MCF7. Nature of the data set: Cytotoxicity against human MCF7 cells up to 5 uM after 72 hrs by Alamar Blue assay. Format: functional, cell-based. In outline:
as §1

Data set [4] relates to NCI-H460. Nature of the data set: Cytotoxicity against human NCI-H460 cells up to 5 uM after 72 hrs by Alamar Blue assay. Type of data set: functional, cell-based. The procedure, abridged: as §1
The test system of the next data set is PC-3M. Nature of the data set: Cytotoxicity against human PC3M cells up to 5 uM after 72 hrs by Alamar Blue assay. Format: functional, cell-based. The procedure, abridged:
as §1

A short description of data set [5]: Cytotoxicity against human WI38 cells up to 5 uM after 72 hrs by Alamar Blue assay. The settings on record: wi-38, 72 h. Format: cell-based. The procedure, abridged: as §1
In another data set the test system is CHP100. Nature of the data set: Cytotoxicity against human CHP100 cells up to 5 uM after 72 hrs by Alamar Blue assay. Type of data set: functional, cell-based. In outline: as §1
Data set [6] can be described thus: Cytotoxicity against human PC3M cells after 72 hrs by Alamar Blue assay. Format: functional, cell-based, PC-3M. The procedure, abridged:
(§2)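 Resazurin-based colorimetric cell viability read-out on human cancer cells (MCF-7 breast; PC-3M metastatic prostate adenocarcinoma), run in vitro in a panel that also included normal human lung fibroblast WI-38 cells.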

In data set [7] the test system is NCI-H460. Nature of the data set: Cytotoxicity against human NCI-H460 cells after 72 hrs by Alamar Blue assay. Type of data set: functional, cell-based. The procedure, abridged: as §1
The nature of data set [8]: Cytotoxicity against human CHP100 cells after 72 hrs by Alamar Blue assay. Format: functional, cell-based. The settings on record: CHP100, 72 h. The procedure, abridged: as §1
In data set [9] the test system is MDA-MB-231. Nature of the data set: Cytotoxicity against human MDA-MB-231 cells after 72 hrs by Alamar Blue assay. Format: functional, cell-based. In outline: as §1
In data set [10] the test system is SF-268. Nature of the data set: Cytotoxicity against human SF268 cells after 72 hrs by Alamar Blue assay. Format: functional, cell-based. In outline:
as §1

For data set [11], the system named is MCF7. Nature of the data set: Cytotoxicity against human MCF7 cells after 72 hrs by Alamar Blue assay. Format: functional, cell-based. In outline:
as §2

A short description of data set [12]: Cytotoxicity against human WI38 cells after 72 hrs by Alamar Blue assay. The settings on record: WI-38, 72 h. Type of data set: cell-based. The procedure, abridged:
as §1

As for `CC(C)=CCC[C@@]1(C=O)[C@H]2C/C=C(\C)CC/C=C(\C)CC[C@H]1[C@@]1(CC2)CO1`, the outcome in the data set with SF-268 [1], in the data set on MDA-MB-231 [2], in the data set on MCF7 [3], in the data set on NCI-H460 [4], with PC-3M and in the data set on CHP100 was inactive. Also, the Activity result in data set [5] is listed as “Non-toxic”.

For the compound `COc1cccc2c1C(=O)c1c(O)c3c(c(O)c1C2=O)C[C@@](O)(C(=O)CO)C[C@@H]3O[C@H]1C[C@H](N)[C@H](O)[C@H](C)O1` [DOXORUBICIN], the pIC50 (in general, −log10 of the IC50, conventionally taken in molar units) in data set [6] (Homo sapiens, PC-3M, 72 h) was 6.57; with NCI-H460 [7] (Homo sapiens, NCI-H460, 72 h), 7.30; in data set [8], 6.10; in the data set with MDA-MB-231 [9] (Homo sapiens, MDA-MB-231, 72 h), 6.17; with SF-268 [10] (Homo sapiens, SF-268, 72 h), 6.51.

Take `CC(C)=CCC[C@@]1(C(=O)O)[C@@H]2CC=C(CO)[C@@H]1CC/C(C)=C/CC/C(C)=C/C2`: the result with SF-268 [1], in the data set on MDA-MB-231 [2], with MCF7 [3], with NCI-H460 [4], in the data set with PC-3M and in the data set on CHP100 was inactive. Further, the Activity entry in data set [5] is reported as “Non-toxic”.

For `COc1cc2c(c3oc4cccc(O)c4c(=O)c13)[C@@H]1C=CO[C@@H]1O2` [STERIGMATOCYSTIN], the pIC50 is 5.49 in data set [6] (pc-3m); 5.47 with NCI-H460 [7] (nci-h460); 5.44 with MCF7 [11] (mcf7); 5.56 in the data set with MDA-MB-231 [9] (mda-mb-231); 5.53 in the data set with SF-268 [10] (sf-268).

`CC(C)=CCc1ccc2c(c1O)C(=O)c1c(O)cc(C)c3c1C(O2)C(C(C)(C)O)CO3` (stereo unspecified): the outcome in the data set with SF-268 [1], in the data set with MDA-MB-231 [2], with MCF7 [3], in the data set on NCI-H460 [4], in the data set on PC-3M and in the data set on CHP100 was inactive. The Activity result in data set [5] is on record as “Non-toxic”.

Take `CC(C)=CCC[C@@]1(C(=O)O)[C@H]2C/C=C(\C)CC/C=C(\C)CC[C@H]1[C@@]1(CC2)CO1`: the outcome in the data set on SF-268 [1], in the data set with MDA-MB-231 [2], in the data set with MCF7 [3], in the data set with NCI-H460 [4], in the data set on PC-3M and with CHP100 was inactive. Besides, the Activity entry in [5] is “Non-toxic”.

Consider `C=C(C)[C@H]1COc2c(C)cc3oc4ccc(CC=C(C)C)c(O)c4c(=O)c3c2[C@H]1O` (relative stereo), for which the result with SF-268 [1], in the data set on MDA-MB-231 [2], in the data set with MCF7 [3], with NCI-H460 [4], in the data set with PC-3M and in the data set on CHP100 was inactive. For the same compound, the Activity entry in data set [5] was “Non-toxic”.

Consider `CC(C)=CCC[C@@]1(C(=O)O)[C@H]2C/C=C(\C)CC/C=C(\C)CC[C@H]1[C@H](C=O)CC2`, for which the result in the data set on SF-268 [1], in the data set with MDA-MB-231 [2], with MCF7 [3], with NCI-H460 [4], in the data set on PC-3M and in the data set on CHP100 was inactive. For the same compound, in data set [5], the Activity entry was “Non-toxic”.

Regarding `CC(C)=CCC[C@@]1(C(=O)O)[C@H]2C/C=C(\C)CC/C=C(\C)CC[C@H]1[C@@H](C=O)CC2`, the outcome in the data set with SF-268 [1], with MDA-MB-231 [2], in the data set on MCF7 [3], with NCI-H460 [4], with PC-3M and in the data set with CHP100 was inactive. Also, the Activity entry in [5] is reported as “Non-toxic”.

Regarding `COc1ccc(C(=O)O[C@H]2C=COC=C3C[C@]45SSSS[C@](Cc6ccc(O)cc6)(C(=O)N4[C@@H]32)N(C)C5=O)cc1O`, the pIC50 in data set [6] (Homo sapiens, PC-3M, 72 h) is 6.77; in the data set with NCI-H460 [7] (Homo sapiens, NCI-H460, 72 h), 6.82; with MCF7 [11] (Homo sapiens, MCF7, 72 h), 6.85; in data set [8] it was 7.00; in the data set with MDA-MB-231 [9] (Homo sapiens, MDA-MB-231, 72 h) it was 7.22; in data set [12], 6.62. Moreover, the pIC50 in the data set with SF-268 [10] (Homo sapiens, SF-268, 72 h) was 7.22.
